According to publication PMC8602434 (Drugs in R&D, 2021):

What was measured:
[1] = Dog 28-day toxicology study with pharmacokinetic analysis, sc; assay type: in vivo
[2] = Healthy volunteers, single-dose arm, sc; assay type: in vivo; conditions: human; for half-life: t½
Summary of the method: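 Double-blind single abdominal sc injection at 0.1, 0.5, 1, 3 or 5 mg versus placebo. Cohorts of six or eight subjects; the 0.1 mg cohort had 4 active and 2 placebo. Serial blood sampling to 48 h post-dose. Plasma assayed by validated bioanalytical method. Noncompartmental analysis: Cmax, tmax, t½, AUC (linear trapezoidal to last quantifiable concentration), AUC∞, CL/F. AEs recorded.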

[3] = both, plasma, sc, 0.1 mg, single 0.1 mg sc, mean (SD), n=4
[4] = both, plasma, sc, 0.5 mg, single 0.5 mg sc, mean (SD), n=4
[5] = both, plasma, sc, 1 mg, single 1.0 mg sc, mean (SD), n=6
[6] = both, plasma, sc, 3 mg, single 3.0 mg sc, median, n=6
[7] = both, plasma, sc, 5 mg, single 5.0 mg sc, mean (SD), n=6
[8] = single 0.1 mg sc, geometric mean, n=4
[9] = single 0.1 mg sc, mean (SD), n=4
[10] = single 0.5 mg sc, geometric mean, n=2
[11] = single 0.5 mg sc, geometric mean, n=4
[12] = single 1.0 mg sc, geometric mean, n=6
[13] = single 3.0 mg sc, mean (SD), n=6
[14] = single 5.0 mg sc, geometric mean, n=6
[15] = single 5.0 mg sc, mean (SD), n=6

AUC(0-t) ([2]; both, plasma, sc, 0.1 mg): 2.7 ng·h/mL | tmax ([2]; both, plasma, sc, 0.1 mg): 0.6 h | AUC(0-inf) [2, 3]: 3.5 ng·h/mL | CL/F ([2]; both, plasma, sc, 0.1 mg, CL/F, single 0.1 mg sc, mean (SD), n=4): 29.8 L/h | Cmax ([2]; both, plasma, sc, 0.1 mg, Cmax, single 0.1 mg sc, mean (SD), n=4): 2.3 ng/mL | Vd/F ([2]; both, plasma, sc, 0.1 mg, Vd/F, single 0.1 mg sc, mean (SD), n=4): 36.1 L | half-life [2, 3]: 0.9 h | AUC(0-t) ([2]; both, plasma, sc, 0.5 mg): 19.9 ng·h/mL | tmax ([2]; both, plasma, sc, 0.5 mg): 0.5 h | AUC(0-inf) [2, 4]: 22.4 ng·h/mL | CL/F ([2]; both, plasma, sc, 0.5 mg, CL/F, single 0.5 mg sc, mean (SD), n=4): 28.6 L/h | Cmax ([2]; both, plasma, sc, 0.5 mg, Cmax, single 0.5 mg sc, mean (SD), n=4): 8.2 ng/mL | Vd/F ([2]; both, plasma, sc, 0.5 mg, Vd/F, single 0.5 mg sc, mean (SD), n=2): 74.4 L | half-life [2, 4]: 2.8 h | AUC(0-t) ([2]; both, plasma, sc, 1 mg): 40.3 ng·h/mL | tmax ([2]; both, plasma, sc, 1 mg): 0.6 h | AUC(0-inf) [2, 5]: 46.2 ng·h/mL | CL/F ([2]; both, plasma, sc, 1 mg, CL/F, single 1.0 mg sc, mean (SD), n=6): 22.9 L/h | Cmax ([2]; both, plasma, sc, 1 mg, Cmax, single 1.0 mg sc, mean (SD), n=6): 17.4 ng/mL | Vd/F ([2]; both, plasma, sc, 1 mg, Vd/F, single 1.0 mg sc, mean (SD), n=3): 173 L | Vd/F ([2]; both, plasma, sc, 1 mg, Vd/F, single 1.0 mg sc, median, n=3): 186 L | half-life [2, 5]: 6.7 h | AUC(0-t) ([2]; both, plasma, sc, 3 mg): 137 ng·h/mL | AUC(0-inf) [2, 6]: 163 ng·h/mL | CL/F ([2]; both, plasma, sc, 3 mg, CL/F, single 3.0 mg sc, mean (SD), n=6): 19.3 L/h | CL/F ([2]; both, plasma, sc, 3 mg, CL/F, single 3.0 mg sc, median, n=6): 18.4 L/h | Cmax ([2]; both, plasma, sc, 3 mg, Cmax, single 3.0 mg sc, median, n=6): 49.1 ng/mL | Vd/F ([2]; both, plasma, sc, 3 mg, Vd/F, single 3.0 mg sc, mean (SD), n=4): 375 L | Vd/F ([2]; both, plasma, sc, 3 mg, Vd/F, single 3.0 mg sc, median, n=4): 394 L | half-life ([2]; both, plasma, sc, 3 mg, single 3.0 mg sc, geometric mean, n=6): 15.2 h | half-life ([2]; both, plasma, sc, 3 mg, single 3.0 mg sc, mean (SD), n=6): 19.5 h | half-life [2, 6]: 12.3 h | AUC(0-t) ([2]; both, plasma, sc, 5 mg): 226 ng·h/mL | tmax ([2]; both, plasma, sc, 5 mg): 0.8 h | AUC(0-inf) [2, 7]: 240 ng·h/mL | CL/F ([2]; both, plasma, sc, 5 mg, CL/F, single 5.0 mg sc, mean (SD), n=6): 21.3 L/h | Cmax ([2]; both, plasma, sc, 5 mg, Cmax, single 5.0 mg sc, mean (SD), n=6): 87.8 ng/mL | Vd/F ([2]; both, plasma, sc, 5 mg, Vd/F, single 5.0 mg sc, mean (SD), n=6): 502 L | half-life [2, 7]: 16.3 h | Median time for last measurable concentration ([2]; 0.1-mg dose): 2 h | Median time for last measurable concentration ([2]; 0.5-mg dose): 6 h | Median time for last measurable concentration ([2]; 1-mg dose): 16 h | Median time for last measurable concentration ([2]; 3-mg dose): 30 h | Median time for last measurable concentration ([2]; 5-mg dose): 48 h | AUC0–t [2, 8]: 2.6 ng·h/mL | AUC∞ [2, 8]: 3.4 ng·h/mL | AUC∞/dose [2, 8]: 34.2 ng·h/mL/mg | CL/F [2, 8]: 29.2 L/h | Cmax [2, 8]: 2.2 ng/mL | Cmax/dose [2, 8]: 22.1 ng/mL/mg | t½ [2, 8]: 0.8 h | AUC∞/dose [2, 9]: 34.9 (7.82) ng·h/mL/mg | Cmax/dose [2, 9]: 23.4 (10.1) ng/mL/mg | AUC0–t ([2]; single 0.1 mg sc, median, n=4): 2.6 ng·h/mL | AUC∞ ([2]; single 0.1 mg sc, median, n=4): 3.5 ng·h/mL | AUC∞/dose ([2]; single 0.1 mg sc, median, n=4): 35.3 ng·h/mL/mg | CL/F ([2]; single 0.1 mg sc, median, n=4): 28.5 L/h | Cmax ([2]; single 0.1 mg sc, median, n=4): 1.9 ng/mL | Cmax/dose ([2]; single 0.1 mg sc, median, n=4): 18.9 ng/mL/mg | Vd/F ([2]; single 0.1 mg sc, median, n=4): 36.6 L | t½ ([2]; single 0.1 mg sc, median, n=4): 0.8 h | AUC∞/dose [2, 10]: 50.4 ng·h/mL/mg | Vd/F [2, 10]: 74.1 L | AUC0–t [2, 11]: 16.8 ng·h/mL | AUC∞ [2, 11]: 19.4 ng·h/mL | CL/F [2, 11]: 25.8 L/h | Cmax [2, 11]: 7.6 ng/mL | Cmax/dose [2, 11]: 15.3 ng/mL/mg | t½ [2, 11]: 2.6 h | AUC∞/dose ([2]; single 0.5 mg sc, mean (SD), n=2): 59.9 (45.8) ng·h/mL/mg | Cmax/dose ([2]; single 0.5 mg sc, mean (SD), n=4): 16.4 (7.5) ng/mL/mg | AUC∞/dose ([2]; single 0.5 mg sc, median, n=2): 59.9 ng·h/mL/mg | Vd/F ([2]; single 0.5 mg sc, median, n=2): 74.4 L | AUC0–t ([2]; single 0.5 mg sc, median, n=4): 13.3 ng·h/mL | AUC∞ ([2]; single 0.5 mg sc, median, n=4): 15 ng·h/mL | CL/F ([2]; single 0.5 mg sc, median, n=4): 33.6 L/h | Cmax ([2]; single 0.5 mg sc, median, n=4): 7.2 ng/mL | Cmax/dose ([2]; single 0.5 mg sc, median, n=4): 14.3 ng/mL/mg | t½ ([2]; single 0.5 mg sc, median, n=4): 2.6 h | AUC∞/dose ([2]; single 1.0 mg sc, geometric mean, n=3): 35.4 ng·h/mL/mg | AUC0–t [2, 12]: 39.4 ng·h/mL | AUC∞ [2, 12]: 44.9 ng·h/mL | CL/F [2, 12]: 22.3 L/h | Cmax [2, 12]: 16.7 ng/mL | Cmax/dose [2, 12]: 16.7 ng/mL/mg | t½ [2, 12]: 6.1 h | AUC∞/dose ([2]; single 1.0 mg sc, mean (SD), n=3): 35.4 (1.8) ng·h/mL/mg | Cmax/dose ([2]; single 1.0 mg sc, mean (SD), n=6): 17.4 (5.0) ng/mL/mg | AUC∞/dose ([2]; single 1.0 mg sc, median, n=3): 34.5 ng·h/mL/mg | AUC0–t ([2]; single 1.0 mg sc, median, n=6): 39.2 ng·h/mL | AUC∞ ([2]; single 1.0 mg sc, median, n=6): 45.5 ng·h/mL | CL/F ([2]; single 1.0 mg sc, median, n=6): 22.7 L/h | Cmax ([2]; single 1.0 mg sc, median, n=6): 18.3 ng/mL | Cmax/dose ([2]; single 1.0 mg sc, median, n=6): 18.3 ng/mL/mg | t½ ([2]; single 1.0 mg sc, median, n=6): 6 h | AUC∞/dose ([2]; single 3.0 mg sc, geometric mean, n=4): 50.9 ng·h/mL/mg | Cmax/dose ([2]; single 3.0 mg sc, geometric mean, n=6): 17.8 ng/mL/mg | AUC∞/dose ([2]; single 3.0 mg sc, mean (SD), n=4): 51.3 (7.7) ng·h/mL/mg | AUC0–t [2, 13]: 138 (18.9) ng·h/mL | AUC∞ [2, 13]: 158 (19.4) ng·h/mL | Cmax [2, 13]: 54.4 (11.3) ng/mL | Cmax/dose [2, 13]: 18.1 (3.8) ng/mL/mg | AUC∞/dose ([2]; single 3.0 mg sc, median, n=4): 51.1 ng·h/mL/mg | AUC0–t ([2]; single 3.0 mg sc, median, n=6): 138 ng·h/mL | Cmax/dose ([2]; single 3.0 mg sc, median, n=6): 16.4 ng/mL/mg | tmax ([2]; single 3.0 mg sc, median, n=6): 0.6 h | AUC0–t [2, 14]: 224 ng·h/mL | AUC∞ [2, 14]: 237 ng·h/mL | AUC∞/dose [2, 14]: 47.5 ng·h/mL/mg | CL/F [2, 14]: 21.1 L/h | Cmax [2, 14]: 83.4 ng/mL | Cmax/dose [2, 14]: 16.7 ng/mL/mg | t½ [2, 14]: 16.1 h | AUC∞/dose [2, 15]: 48.0 (7.4) ng·h/mL/mg | Cmax/dose [2, 15]: 17.6 (6.2) ng/mL/mg | AUC0–t ([2]; single 5.0 mg sc, median, n=6): 235 ng·h/mL | AUC∞ ([2]; single 5.0 mg sc, median, n=6): 246 ng·h/mL | AUC∞/dose ([2]; single 5.0 mg sc, median, n=6): 49.2 ng·h/mL/mg | CL/F ([2]; single 5.0 mg sc, median, n=6): 20.3 L/h | Cmax ([2]; single 5.0 mg sc, median, n=6): 80.9 ng/mL | Cmax/dose ([2]; single 5.0 mg sc, median, n=6): 16.2 ng/mL/mg | Vd/F ([2]; single 5.0 mg sc, median, n=6): 496 L | t½ ([2]; single 5.0 mg sc, median, n=6): 17.3 h | Time after dosing at which PL8177 was first measurable in plasma ([2]; single sc dose): 15 min | Persistence of measurable PL8177 in plasma ([2]; single sc dose, at higher doses): up to 48 h | Dose linearity for AUC∞ and Cmax ([2]; single-dose arm): inconclusive | Intact drug excreted in the urine ([2]; single-dose arm): ≤ 1% | Time after dosing at which Cmax was generally reached (tmax) ([2]; single-dose arm): 0.5 to 0.75 h
Structure (SMILES): CCCC[C@H](NC(C)=O)C(=O)N[C@H]1CCC(=O)NC[C@@H](C(=O)N[C@@H](Cc2c[nH]c3ccccc23)C(N)=O)NC(=O)[C@H](CCCNC(=N)N)NC(=O)[C@@H](Cc2ccccc2)NC(=O)[C@H](Cc2c[nH]cn2)NC1=O [PL8177]
Accumulation ratio (Rac), AUClast day 28/AUClast day 1 ([1]; 1.5- and 9.0-mg doses as printed): 0.8 | Accumulation ratio (Rac), AUClast day 28/AUClast day 1 ([1]; 40-mg dose): 1.8 | Difference between mean Cmax and AUClast values, multiple-dose versus single-dose ([1]; sc): < 2 fold | Overall tolerability ([2]; single and multiple ascending sc doses): well tolerated | AEs leading to study discontinuation, serious AEs, or severe AEs ([2]; single-dose arm): no reports
